pIC50: −log10 of the molar value. ≈ marks a conversion by molar mass, not a printed value. Calls of active or inactive are those of the source. No cut-off for these calls is given here.
What was measured:
[1] = Selectivity for CDK4/Cyclin D1 over CDK2/Cyclin E
Outline: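 Selectivity was calculated as CDK2 IC₅₀ divided by CDK4 IC₅₀, using the Rb-phosphorylation kinase assay values.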

[2] = molecular target: Cyclin-dependent kinase 2/cyclin E1 (Homo sapiens, UniProt P24941); assay: Inhibition of CDK2/Cyclin E expressed in Sf9 cells assessed as inhibition of Rb phosphorylation
Outline: (§1)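 CDK4/cyclin D1 or CDK2/cyclin E was purified from baculovirus-infected Sf-9 cells. The substrate was bacterial GST-Rb on glutathione-sepharose beads, with [³³P]ATP. Reactions ran 30 min at 30 °C in filter plates, were washed four times and counted. IC₅₀ (µg/mL) came from dose–response curves, as the mean of at least two determinations.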

PC-6 = assay: Cytotoxicity against human PC6 cells after 3 days by MTT assay; format: functional, cell-based; settings: PC-6, 72 h
Outline: (§2)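 Cells (PC-6 shown) were kept in RPMI 1640 with 10% FBS and plated on day 0. Compound, serially diluted in DMSO, was added on day 1 at ten concentrations. Viable cells were counted by MTT after 3 days of culture. The 50% growth-inhibition concentration was solved from 100×[(T−T₀)/(C−T₀)]=50, where T₀ is the optical density at time zero.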

[3] = Aqueous solubility of compound; format: physicochemical; settings: water (aqueous)
[4] = molecular target: Cyclin-dependent kinase 4/cyclin D1 (Homo sapiens, UniProt P11802); assay: Inhibition of CDK4/Cyclin D1 expressed in Sf9 cells assessed as inhibition of Rb phosphorylation; outline: as §1
HCT-116 [5] = assay: Cytotoxicity against human HCT116 cells after 3 days by MTT assay; format: functional, cell-based; settings: HCT-116, 72 h; outline: as §2
Mus musculus [6] = assay: Toxicity in human HCT116 cells xenografted BALB/c mouse assessed as maximum body weight loss rate at 300 mg/kg, iv qd for 4 days measured 1 days post dose; format: organism-based, HCT-116; set-up: dose 300 mg/kg, route intravenous; settings: in vivo, 24 h
Outline: (§3)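 HCT116 tumour cells implanted s.c. in right hind limb of male BALB/c-nu/nu mice aged 5 or 6 weeks. Dosing began once tumours averaged 80–100 mm³, with compound in 20% Captisol solution given iv or po once daily for 4 days (qdx4). Tumour volume was measured periodically by caliper and body weight was followed. Maximum inhibition of tumour volume and maximum body weight loss are reported with their day after first dose. Deaths were scored as from toxicity or from tumour, out of 5 mice.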

HCT-116 [7] = assay: Antitumor activity against human HCT116 cells xenografted in BALB/c mouse assessed as maximum tumor volume inhibition rate at 300 mg/kg, iv qd for 4 days measured 7 days post dose; format: functional; outline: as §3
HCT-116 [8] = assay: Antitumor activity against human HCT116 cells xenografted in BALB/c mouse assessed as tumor induced mouse death at 300 mg/kg, iv qd for 4 days; format: functional, organism-based; set-up: dose 300 mg/kg; outline: as §3
Mus musculus [9] = assay: Toxicity in human HCT116 cells xenografted BALB/c mouse assessed as mouse mortality at 300 mg/kg, iv qd for 4 days; format: organism-based, HCT-116; set-up: dose 300 mg/kg, route intravenous; settings: in vivo, 96 h
Outline: (§4)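 HCT116 cells implanted subcutaneously in right hind limb of male BALB/c-nu/nu mice aged 5 or 6 weeks; dosing began once tumours averaged 80–100 mm³. Compound in 20% Captisol solution given iv or po once daily for 4 days (qdx4). Tumour volume measured periodically by caliper. Deaths scored as toxicity deaths/tumour deaths/mice used, n=5 per group.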

HCT-116 [10] = assay: Cell cycle arrest in human HCT116 cells assessed as accumulation at G1 phase at 50 ng/mL after 16 hrs using propidium iodide staining by flow cytometry; format: functional
Outline: (§5)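 HCT116 cells were treated for 16 h with compound at concentrations in ng/mL, with DMSO as control. Cells were then collected and their DNA content was analysed by flow cytometry. The percentages of cells in G0/G1, S and G2/M were quantified.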

Mus musculus [11] = assay: Toxicity in human HCT116 cells xenografted BALB/c mouse assessed as maximum body weight loss rate at 350 mg/kg, po qd for 4 days measured 5 days post dose; format: organism-based, HCT-116; set-up: dose 350 mg/kg, route oral; settings: in vivo, 120 h; outline: as §3
Mus musculus [12] = assay: Toxicity in human HCT116 cells xenografted BALB/c mouse assessed as maximum body weight loss rate at 300 mg/kg, iv qd for 4 days measured 7 days post dose; format: organism-based, HCT-116; set-up: dose 300 mg/kg, route intravenous; settings: in vivo, 168 h; outline: as §3
HCT-116 [13] = assay: Antitumor activity against human HCT116 cells xenografted in BALB/c mouse assessed as tumor induced mouse death at 350 mg/kg, po qd for 4 days; format: functional, organism-based; set-up: dose 350 mg/kg; outline: as §3
Mus musculus [14] = assay: Toxicity in human HCT116 cells xenografted BALB/c mouse assessed as mouse mortality at 350 mg/kg, po qd for 4 days; format: organism-based, HCT-116; set-up: dose 350 mg/kg, route oral; settings: in vivo, 96 h; outline: as §4
HCT-116 [15] = assay: Antitumor activity against human HCT116 cells xenografted in BALB/c mouse assessed as maximum tumor volume inhibition rate at 350 mg/kg, po qd for 4 days measured 6 days post dose; format: functional; outline: as §3
HCT-116 [16] = assay: Cell cycle arrest in human HCT116 cells assessed as accumulation at G1 phase at 60 ng/mL after 16 hrs using propidium iodide staining by flow cytometry; format: functional; outline: as §5
HCT-116 [17] = assay: Antitumor activity against human HCT116 cells xenografted in BALB/c mouse assessed as maximum tumor volume inhibition rate at 300 mg/kg, iv qd for 4 days measured 9 days post dose; format: functional; outline: as §3
HCT-116 [18] = assay: Antitumor activity against human HCT116 cells xenografted in BALB/c mouse assessed as tumor induced mouse death at 260 mg/kg, iv qd for 4 days; format: functional, organism-based; set-up: dose 260 mg/kg; outline: as §3
HCT-116 [19] = assay: Cell cycle arrest in human HCT116 cells assessed as decrease in accumulation at S phase at 100 ng/mL after 16 hrs using propidium iodide staining by flow cytometry; format: functional, cell-based; outline: as §5
HCT-116 [20] = assay: Cell cycle arrest in human HCT116 cells assessed as decrease in accumulation at G2/M phase at 100 ng/mL after 16 hrs using propidium iodide staining by flow cytometry; format: functional, cell-based; outline: as §5
Mus musculus [21] = assay: Toxicity in human HCT116 cells xenografted BALB/c mouse assessed as maximum body weight loss rate at 260 mg/kg, iv qd for 4 days; format: organism-based, HCT-116; set-up: dose 260 mg/kg, route intravenous; settings: in vivo, 96 h; outline: as §3
HCT-116 [22] = assay: Cell cycle arrest in human HCT116 cells assessed as accumulation at G1 phase at 100 ng/mL after 16 hrs using propidium iodide staining by flow cytometry; format: functional; outline: as §5
Mus musculus [23] = assay: Toxicity in human HCT116 cells xenografted BALB/c mouse assessed as mouse mortality at 260 mg/kg, iv qd for 4 days; format: organism-based, HCT-116; set-up: dose 260 mg/kg, route intravenous; settings: in vivo, 96 h; outline: as §4
HCT-116 [24] = assay: Antitumor activity against human HCT116 cells xenografted in BALB/c mouse assessed as maximum tumor volume inhibition rate at 260 mg/kg, iv qd for 4 days measured 5 days post dose; format: functional; outline: as §3

Cyclin-dependent kinase 4/cyclin D1, sequence (P11802 whole entry): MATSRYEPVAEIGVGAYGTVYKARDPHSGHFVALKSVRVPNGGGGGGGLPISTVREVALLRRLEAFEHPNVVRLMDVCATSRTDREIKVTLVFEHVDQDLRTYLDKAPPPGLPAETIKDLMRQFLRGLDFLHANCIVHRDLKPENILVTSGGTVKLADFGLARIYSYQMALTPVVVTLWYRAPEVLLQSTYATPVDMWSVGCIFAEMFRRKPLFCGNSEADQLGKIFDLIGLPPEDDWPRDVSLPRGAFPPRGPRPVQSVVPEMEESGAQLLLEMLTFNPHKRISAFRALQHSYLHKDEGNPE
Cyclin-dependent kinase 4/cyclin D1, sequence (P24385 whole entry, further chain): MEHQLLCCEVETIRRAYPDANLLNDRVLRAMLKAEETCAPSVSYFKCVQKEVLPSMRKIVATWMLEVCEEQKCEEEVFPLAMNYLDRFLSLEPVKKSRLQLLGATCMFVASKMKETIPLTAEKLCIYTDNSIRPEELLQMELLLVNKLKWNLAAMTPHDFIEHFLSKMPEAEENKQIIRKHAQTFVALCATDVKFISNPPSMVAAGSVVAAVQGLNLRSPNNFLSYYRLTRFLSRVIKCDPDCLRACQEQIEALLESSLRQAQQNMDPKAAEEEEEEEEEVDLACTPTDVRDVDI

Compound	Selectivity ratio [1]	pIC50 [2]	pIC50 [4]	IC50 (PC-6)	IC50 (HCT-116 [5])	also measured
COC(=O)c1ccc(/C=N/Nc2ncnc3sc(C(C)(C)C)cc23)cc1		< 4.27	< 4.27			
CN(CCO)Cc1ccc(/C=N/Nc2ncnc3sc(C(C)(C)C)cc23)cc1	10.4	6.14	7.15	0.124 µg/mL (≈ 0.312 µM)	0.169 µg/mL (≈ 0.425 µM)	
CC(C)(C)c1cc2c(N/N=C/c3ccc4c(c3)CNCC4)ncnc2s1	5.3	6.31	7.03	0.069 µg/mL (≈ 0.189 µM)	0.107 µg/mL (≈ 0.293 µM)	
CC(C)(C)c1cc2c(N/N=C/c3ccc4c(c3)CCNC4)ncnc2s1	16.8	5.76	6.98	0.049 µg/mL (≈ 0.134 µM)	0.046 µg/mL (≈ 0.126 µM)	Activity (Mus musculus [6]): 2.2%; inhibition in vivo at 300 mg/kg (HCT-116 [7]): 5%; Activity (HCT-116 [8]): Active; solubility [3]: 8.5 µg/mL (≈ 23.3 µM); Activity (Mus musculus [9]): Non-toxic; Activity (HCT-116 [10]): 56%
CC(C)N1Cc2ccc(/C=N/Nc3ncnc4sc(C(C)(C)C)cc34)cc2C1	37.5	5.12	6.69	0.134 µg/mL (≈ 0.34 µM)	0.206 µg/mL (≈ 0.523 µM)	
CC(C)(C)c1cc2c(N/N=C/c3ccc(C(=O)O)cc3)ncnc2s1	0.4	5.96	5.56	7.22 µg/mL (≈ 20.4 µM)	9.99 µg/mL (≈ 28.2 µM)	
CNCc1ccc(/C=N/Nc2ncnc3sc(C(C)(C)C)cc23)cc1	17.9	5.72	6.97	0.044 µg/mL (≈ 0.124 µM)	0.056 µg/mL (≈ 0.158 µM)	Activity (Mus musculus [11]): 16%; Activity (Mus musculus [12]): 9.7%; Activity (HCT-116 [13]): Active; Activity (HCT-116 [8]): Active; solubility [3]: 783 µg/mL (≈ 2220 µM); Activity (Mus musculus [14]): Non-toxic; inhibition in vivo at 350 mg/kg (HCT-116 [15]): 57%; Activity (HCT-116 [16]): 57%; inhibition in vivo at 300 mg/kg (HCT-116 [17]): 54%; Activity (Mus musculus [9]): Non-toxic
CC(C)(C)c1cc2c(N/N=C/c3ccc(CO)cc3)ncnc2s1	0.7	6.12	5.93	0.556 µg/mL (≈ 1.63 µM)	0.665 µg/mL (≈ 1.95 µM)	
CC(C)(C)c1cc2c(N/N=C/c3ccc(O)cc3)ncnc2s1		4.47	< 4.21	> 10 µg/mL	0.844 µg/mL (≈ 2.59 µM)	
CN1Cc2ccc(/C=N/Nc3ncnc4sc(C(C)(C)C)cc34)cc2C1	10.4	5.56	6.58	0.05 µg/mL (≈ 0.137 µM)	0.088 µg/mL (≈ 0.241 µM)	
CC(C)(C)c1cc2c(N/N=C/c3ccc4c(c3)CNC4)ncnc2s1	6.3	5.83	6.63	0.071 µg/mL (≈ 0.202 µM)	0.111 µg/mL (≈ 0.316 µM)	Activity (HCT-116 [18]): Active; Activity (HCT-116 [19]): Active; Activity (HCT-116 [20]): Active; Activity (Mus musculus [21]): < 0%; solubility [3]: 2.8 µg/mL (≈ 7.97 µM); Activity (HCT-116 [22]): 62%; Activity (Mus musculus [23]): Non-toxic; inhibition in vivo at 260 mg/kg (HCT-116 [24]): 61%

Further lines, with some results ahead:

Selectivity ratio [1]	pIC50 [2]	pIC50 [4]	Compound	IC50 (PC-6)	IC50 (HCT-116 [5])	also measured
25	5.42	6.82	CN(C)Cc1cccc(/C=N/Nc2ncnc3sc(C(C)(C)C)cc23)n1	0.381 µg/mL (≈ 1.03 µM)	0.419 µg/mL (≈ 1.14 µM)	solubility [3]: 44 µg/mL (≈ 119 µM)
42.3	5.52	7.15	CN(C)Cc1cccc(/C=N/Nc2ncnc3sc(C(C)(C)C)cc23)c1	0.598 µg/mL (≈ 1.63 µM)	0.405 µg/mL (≈ 1.1 µM)	
76.2	5.33	7.21	CC(C)(C)c1cc2c(N/N=C/c3ccc(CN)cc3)ncnc2s1	0.214 µg/mL (≈ 0.63 µM)	0.334 µg/mL (≈ 0.984 µM)	
7.8	5.79	6.68	CN(C)Cc1ccc(/C=N/Nc2ncnc3sc(C(C)(C)C)cc23)cc1	0.107 µg/mL (≈ 0.291 µM)	0.128 µg/mL (≈ 0.348 µM)	
> 33	< 4.19	5.71	CC(C)(C)c1cc2c(N/N=C/c3ccccc3)ncnc2s1	6.54 µg/mL (≈ 21.1 µM)		
	5.53	< 4.32	CN(C)S(=O)(=O)c1ccc(/C=N/Nc2ncnc3sc(C(C)(C)C)cc23)cc1	2.12 µg/mL (≈ 5.08 µM)	1.42 µg/mL (≈ 3.4 µM)	
